ChEMBL document CHEMBL4033790, “Design and Synthesis of Novel Deuterated Ligands Functionally Selective for the γ-Aminobutyric Acid Type A Receptor (GABAAR) α6 Subtype with Improved Metabolic Stability and Enhanced Bioavailability” (J Med Chem, 2018)

Experiments:
[1] = Ratio of brain AUC (0 to t) to plasma AUC (0 to t), Kp of the compound in Wistar rat at 10 mg/kg, ip administered as single dose by HPLC-MS/MS analysis; format: ADME, organism-based
[2] = target: Voltage-gated inwardly rectifying potassium channel KCNH2 (Homo sapiens, UniProt Q12809); test: Displacement of [3H]-dofetilide from human ERG expressed in HEK cell membranes at >10 uM after 60 to 90 mins by scintillation counting
Sequence of Voltage-gated inwardly rectifying potassium channel KCNH2 (Q12809 whole entry): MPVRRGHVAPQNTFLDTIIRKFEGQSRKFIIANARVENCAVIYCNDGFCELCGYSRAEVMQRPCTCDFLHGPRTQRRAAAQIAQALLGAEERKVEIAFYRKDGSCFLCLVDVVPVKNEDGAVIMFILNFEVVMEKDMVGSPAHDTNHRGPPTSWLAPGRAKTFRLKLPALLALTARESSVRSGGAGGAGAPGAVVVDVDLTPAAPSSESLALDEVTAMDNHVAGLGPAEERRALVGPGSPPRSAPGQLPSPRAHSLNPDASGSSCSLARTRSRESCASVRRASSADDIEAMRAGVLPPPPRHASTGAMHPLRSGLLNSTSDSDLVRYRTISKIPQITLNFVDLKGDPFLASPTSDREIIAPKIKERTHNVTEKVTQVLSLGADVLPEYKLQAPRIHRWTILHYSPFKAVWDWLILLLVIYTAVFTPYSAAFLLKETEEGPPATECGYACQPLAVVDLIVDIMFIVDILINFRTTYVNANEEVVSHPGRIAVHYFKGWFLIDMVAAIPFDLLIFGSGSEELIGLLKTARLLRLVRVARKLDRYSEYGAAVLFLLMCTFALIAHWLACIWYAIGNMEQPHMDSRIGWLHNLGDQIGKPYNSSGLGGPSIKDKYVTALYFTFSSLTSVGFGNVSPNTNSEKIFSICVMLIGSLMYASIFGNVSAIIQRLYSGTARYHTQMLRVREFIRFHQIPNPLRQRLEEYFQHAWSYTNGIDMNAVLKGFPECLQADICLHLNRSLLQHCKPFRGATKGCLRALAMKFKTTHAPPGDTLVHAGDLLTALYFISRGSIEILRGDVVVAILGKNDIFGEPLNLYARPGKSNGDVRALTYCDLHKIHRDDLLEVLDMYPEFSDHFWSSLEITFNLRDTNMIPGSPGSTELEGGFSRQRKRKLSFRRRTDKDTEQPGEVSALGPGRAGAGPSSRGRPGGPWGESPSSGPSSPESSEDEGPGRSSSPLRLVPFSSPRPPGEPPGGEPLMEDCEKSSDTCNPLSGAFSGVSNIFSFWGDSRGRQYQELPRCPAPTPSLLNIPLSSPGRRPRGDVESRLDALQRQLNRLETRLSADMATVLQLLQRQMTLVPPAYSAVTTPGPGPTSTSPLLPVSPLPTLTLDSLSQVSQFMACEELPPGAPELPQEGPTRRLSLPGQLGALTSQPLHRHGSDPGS

[3] = Metabolic stability in mouse liver microsomes assessed as parent compound remaining at 10 uM after 60 mins by LC-MS analysis; format: ADME, microsome; conditions: read-out: Stability
Method in brief: (§1)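 The 60 min samples of the microsomal incubation (10 μM compound, human or mouse liver microsomes at 0.5 mg/mL, NADPH regenerating system, 37 °C) were analysed by LC-MS. Detection used SIM mode with dual ESI/APCI ionization, calibrated to the retention times and masses of the parent and its O-demethylated metabolites. Peak intensities were measured.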

[4] = Metabolic stability in human liver microsomes assessed as parent compound remaining at 10 uM after 60 mins by LC-MS analysis; format: ADME, microsome; conditions: read-out: Stability; method in brief: as §1
Brain [5] = test: Oral bioavailability in Wistar rat brain at 2 mg/kg administered as single dose via gavage by HPLC-MS/MS analysis; format: ADME, organism-based; conditions: in vivo
Method in brief: (§2)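 Male Wistar rats (250-350 g) received a single 2 mg/kg dose, nanoemulsion formulation, by oral gavage or IV. Three rats per time point (5, 30, 120, 480, 1440 min); plasma and brain collected. Compound extracted by solid-phase extraction and quantified by HPLC-MS/MS. Absolute oral bioavailability was calculated from plasma AUC after the two routes.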

[6] = Terminal elimination half-life in Wistar rat brain at 10 mg/kg, ip administered as single dose by HPLC-MS/MS analysis; format: ADME, organism-based; conditions: read-out: beta t1/2 (converted)
Method in brief: (§3)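 Male Wistar rats (250–350 g) received a single i.p. dose of 10 mg/kg as a 5 mg/ml suspension in 85% water, 14% propylene glycol and 1% Tween 80. Three rats per time point were sacrificed at 5, 20, 60, 180 and 720 min for plasma and brain. Samples were cleaned up by solid-phase extraction and quantified by HPLC-MS/MS.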

[7] = Cmax in Wistar rat plasma at 2 mg/kg administered as single dose via oral gavage measured at 5 to 1440 mins post dose by HPLC-MS/MS analysis; format: ADME, organism-based; design: dose 2 mg/kg, route oral
Method in brief: (§4)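 Absolute oral bioavailability study in Wistar rats: single 2 mg/kg dose by oral gavage or IV, using nanoemulsion formulations. Three rats per time point (5, 30, 120, 480, 1440 min). Plasma and brain were extracted by solid phase extraction and levels measured by HPLC-MS/MS. Bioavailability was calculated from plasma AUC for the two routes.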

[8] = Cmax in Wistar rat brain at 2 mg/kg, iv administered as single dose measured at 5 to 1440 mins post dose by HPLC-MS/MS analysis; format: ADME, organism-based; design: dose 2 mg/kg, route intravenous; method in brief: as §4
Mus musculus [9] = test: Hyperlocomotor activity in C57BL/6 mouse assessed as total distance travelled at 3 to 10 mg/kg, ip after 60 mins; format: ADME, organism-based; conditions: in vivo, 1 h
[10] = Terminal elimination half-life in Wistar rat brain at 2 mg/kg, iv administered as single dose by HPLC-MS/MS analysis; format: ADME, organism-based; conditions: read-out: beta t1/2 (converted); method in brief: as §2
[11] = Cmax in Wistar rat plasma at 10 mg/kg, ip administered as single dose measured at 5 to 720 mins post dose by HPLC-MS/MS analysis; format: ADME, organism-based; design: dose 10 mg/kg, route intraperitoneal
Method in brief: (§5)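 Male Wistar rats (250-350 g) given a single 10 mg/kg i.p. dose of a 5 mg/ml suspension in 85% distilled water, 14% propylene glycol, 1% Tween 80. Three rats per time point (5, 20, 60, 180, 720 min). Blood and brain were collected after sacrifice. Drug was recovered by solid phase extraction and quantified by HPLC-MS/MS.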

[12] = Tmax in Wistar rat plasma at 2 mg/kg administered as single dose via oral gavage by HPLC-MS/MS analysis; format: ADME, organism-based
Method in brief: (§6)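 Male Wistar rats (250–350 g) received a single 2 mg/kg dose, by oral gavage or IV, from nanoemulsion formulations. Three rats per time point were sampled for plasma and brain at 5, 30, 120, 480 and 1440 min. Compound levels were measured by HPLC-MS/MS after solid-phase extraction; oral bioavailability was derived from plasma AUCs for the two routes.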

[13] = Terminal elimination half-life in Wistar rat plasma at 2 mg/kg administered as single dose via oral gavage by HPLC-MS/MS analysis; format: ADME, organism-based; conditions: read-out: beta t1/2 (converted); method in brief: as §6
[14] = Terminal elimination half-life in Wistar rat plasma at 2 mg/kg, iv administered as single dose by HPLC-MS/MS analysis; format: ADME, organism-based; conditions: read-out: beta t1/2 (converted); method in brief: as §6
Mus musculus [15] = test: Neurotoxicity in Swiss Webster mouse assessed as induction of motor impairment at 40 mg/kg administered via oral gavage measured after 10 to 60 mins by rotarod method; format: toxicity, organism-based; conditions: in vivo
Method in brief: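 Female mice were given a single oral gavage dose of 40 mg/kg, either in 50% PBS/40% propylene glycol/10% DMSO or, for poorly soluble compounds, in 2% polyethylene glycol plus 2.5% hydroxymethyl cellulose. Rotarod performance was tested 10, 30 and 60 min after dosing, with diazepam 5 mg/kg as positive control.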

[16] = AUC (0 to 24 hrs) in Wistar rat plasma at 2 mg/kg, iv administered as single dose by HPLC-MS/MS analysis; format: ADME, organism-based; design: dose 2 mg/kg, time < 24 hr, route intravenous
Rattus norvegicus = test: Hyperlocomotor activity in Wistar rat assessed as total distance travelled at 3 to 10 mg/kg, ip after 60 mins; format: ADME, organism-based; conditions: in vivo, 1 h
[17] = AUC (0 to 12 hrs) in Wistar rat plasma at 10 mg/kg, ip administered as single dose by HPLC-MS/MS analysis; format: ADME, organism-based; design: time < 12 hr, dose 10 mg/kg, route intraperitoneal
[18] = Cmax in Wistar rat brain at 10 mg/kg, ip administered as single dose measured at 5 to 720 mins post dose by HPLC-MS/MS analysis; format: ADME, organism-based; design: dose 10 mg/kg, route intraperitoneal; method in brief: as §5
[19] = Cmax in Wistar rat plasma at 2 mg/kg, iv administered as single dose measured at 5 to 1440 mins post dose by HPLC-MS/MS analysis; format: ADME, organism-based; design: dose 2 mg/kg, route intravenous; method in brief: as §4
[20] = Tmax in Wistar rat brain at 10 mg/kg, ip administered as single dose by HPLC-MS/MS analysis; format: ADME, organism-based; method in brief: as §3
Brain [21] = test: AUC (0 to 24 hrs) in Wistar rat brain at 2 mg/kg administered as single dose via oral gavage by HPLC-MS/MS analysis; format: ADME, organism-based; design: time < 24 hr, dose 2 mg/kg, route oral; conditions: in vivo
Brain [22] = test: AUC (0 to 24 hrs) in Wistar rat brain at 2 mg/kg, iv administered as single dose by HPLC-MS/MS analysis; format: ADME, organism-based; design: time < 24 hr, dose 2 mg/kg, route intravenous; conditions: in vivo
[23] = Cmax in Wistar rat brain at 2 mg/kg administered as single dose via oral gavage measured at 5 to 1440 mins post dose by HPLC-MS/MS analysis; format: ADME, organism-based; design: dose 2 mg/kg, route oral; method in brief: as §2
[24] = Tmax in Wistar rat brain at 2 mg/kg administered as single dose via oral gavage by HPLC-MS/MS analysis; format: ADME, organism-based; method in brief: as §6
[25] = AUC (0 to 24 hrs) in Wistar rat plasma at 2 mg/kg administered as single dose via oral gavage by HPLC-MS/MS analysis; format: ADME, organism-based; design: dose 2 mg/kg, time < 24 hr, route oral
[26] = Tmax in Wistar rat plasma at 10 mg/kg, ip administered as single dose by HPLC-MS/MS analysis; format: ADME, organism-based; method in brief: as §3
[27] = Tmax in Wistar rat brain at 2 mg/kg, iv administered as single dose by HPLC-MS/MS analysis; format: ADME, organism-based; method in brief: as §6

COc1ccc(-n2nc3c4ccc(OC)cc4[nH]cc-3c2=O)cc1
Kp [1]: 0.08 | inhibition (INH) [2]: Not Active | remaining at 1 h, 10 µM [3]: 80.3% | remaining at 1 h, 10 µM [4]: 86.1% | F (Brain [5]): 82.6% | half-life [6]: 1.96 h | Cmax [7]: 173 ng/mL | Cmax [8]: 84.5 ng/g | Activity (Mus musculus [9]): Toxic | half-life [10]: 10.9 h | Cmax [11]: 5050 ng/mL | Tmax [12]: 2 h | half-life [13]: 9 h | half-life [14]: 5.29 h | Activity (Mus musculus [15]): Non-Toxic | AUC(0-t) at 24 h [16]: 1890 ng·h/mL | Activity (Rattus norvegicus): Toxic | AUC(0-t) at 12 h [17]: 28800 ng·h/mL | Cmax [18]: 352 ng/g | Cmax [19]: 597 ng/mL | Tmax [20]: 2.33 h | AUC (Brain [21]): 708.21 ng·h/g | AUC (Brain [22]): 857.8 ng·h/g | Cmax [23]: 67.3 ng/g | Tmax [24]: 1.5 h | AUC(0-t) at 24 h [25]: 1270 ng·h/mL | Tmax [26]: 1 h | Tmax [27]: 0.86 h

[2H]C([2H])([2H])Oc1ccc(-n2nc3c4ccc(OC)cc4[nH]cc-3c2=O)cc1
Kp [1]: 0.13 | inhibition (INH) [2]: Not Active | remaining at 1 h, 10 µM [3]: 92.8% | remaining at 1 h, 10 µM [4]: 91.7% | F (Brain [5]): 89.5% | half-life [6]: 2.28 h | Cmax [7]: 222 ng/mL | Cmax [8]: 71.9 ng/g | Activity (Mus musculus [9]): Toxic | half-life [10]: 4.34 h | Cmax [11]: 4430 ng/mL | Tmax [12]: 5.5 h | half-life [13]: 1.4 h | half-life [14]: 1.95 h | Activity (Mus musculus [15]): Non-Toxic | AUC(0-t) at 24 h [16]: 3000 ng·h/mL | Activity (Rattus norvegicus): Toxic | AUC(0-t) at 12 h [17]: 24200 ng·h/mL | Cmax [18]: 587 ng/g | Cmax [19]: 728 ng/mL | Tmax [20]: 2.33 h | AUC (Brain [21]): 513.12 ng·h/g | AUC (Brain [22]): 573.46 ng·h/g | Cmax [23]: 67.3 ng/g | Tmax [24]: 3.5 h | AUC(0-t) at 24 h [25]: 3000 ng·h/mL | Tmax [26]: 1.67 h | Tmax [27]: 1.36 h
